Results reported in ChEMBL document CHEMBL3739417, “Synthesis and biological evaluation of novel 4,5-disubstituted 2H-1,2,3-triazoles as cis-constrained analogues of combretastatin A-4” (2015).

Columns and labels:
Type in all cases: functional
[1] = test system: A498; assay: Growth inhibition of human A498 cells after 48 hrs by sulforhodamine B assay; details: A498, 48 h
Procedure, shortened: (§1)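 NCI-60 sulforhodamine B screen. Compounds were first tested at a single dose of 10⁻⁵ M; hits, defined as ≥60% growth inhibition in at least eight lines, went on to a five-concentration dose–response. SRB optical density was read before and 48 h after exposure to compound or vehicle. Percentage growth was calculated from OD.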

[2] = Growth inhibition of human RPMI8226 cells after 48 hrs by sulforhodamine B assay; details: RPMI-8226, 48 h
Procedure, shortened: (§2)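 NCI-60 panel screen by SRB assay (Rubinstein method). Percentage growth taken from optical density of SRB colour, read before and 48 hrs after exposure to compound or vehicle control. All analogues first screened at 10^-5 M. Analogues giving 60% growth inhibition at that level in at least eight lines then went to a five-concentration dose-response study.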

[3] = test system: NCI-H23; assay: Growth inhibition of human NCI-H23 cells after 48 hrs by sulforhodamine B assay; details: NCI-H23, 48 h; procedure, shortened: as §2
[4] = Growth inhibition of human DU145 cells after 48 hrs by sulforhodamine B assay; details: DU-145, 48 h; procedure, shortened: as §2
[5] = Growth inhibition of human SF268 cells after 48 hrs by sulforhodamine B assay; details: SF-268, 48 h; procedure, shortened: as §2
[6] = test system: MDA-MB-435; assay: Growth inhibition of human MDA-MB-435 cells after 48 hrs by sulforhodamine B assay; details: MDA-MB-435, 48 h; procedure, shortened: as §1
[7] = Growth inhibition of human NCI-ADR-RES cells after 48 hrs by sulforhodamine B assay; procedure, shortened: as §2
[8] = Growth inhibition of human HCT15 cells after 48 hrs by sulforhodamine B assay; details: HCT-15, 48 h; procedure, shortened: as §2
[9] = Growth inhibition of human SNB75 cells after 48 hrs by sulforhodamine B assay; details: SNB-75, 48 h; procedure, shortened: as §2
[10] = Growth inhibition of human IGROV1 cells after 48 hrs by sulforhodamine B assay; details: IGROV-1, 48 h; procedure, shortened: as §2
[11] = test system: CAKI-1; assay: Growth inhibition of human CAKI-1 cells after 48 hrs by sulforhodamine B assay; details: CAKI-1, 48 h; procedure, shortened: as §2
[12] = Growth inhibition of human HCT116 cells after 48 hrs by sulforhodamine B assay; details: HCT-116, 48 h; procedure, shortened: as §2
[13] = test system: HT-29; assay: Growth inhibition of human HT-29 cells after 48 hrs by sulforhodamine B assay; details: HT-29, 48 h; procedure, shortened: as §2
[14] = test system: A549; assay: Growth inhibition of human A549/ATCC cells after 48 hrs by sulforhodamine B assay; details: A549, 48 h; procedure, shortened: as §2
[15] = Growth inhibition of human LOXIMVI cells after 48 hrs by sulforhodamine B assay; details: LOX IMVI; procedure, shortened: as §2
[16] = test system: MDA-MB-231; assay: Growth inhibition of human MDA-MB-231 cells after 48 hrs by sulforhodamine B assay; details: MDA-MB-231, 48 h; procedure, shortened: as §2
[17] = Growth inhibition of human UO31 cells after 48 hrs by sulforhodamine B assay; details: UO-31, 48 h; procedure, shortened: as §2
[18] = test system: NCI-H460; assay: Growth inhibition of human NCI-H460 cells after 48 hrs by sulforhodamine B assay; details: NCI-H460, 48 h; procedure, shortened: as §2
[19] = Growth inhibition of human SF295 cells after 48 hrs by sulforhodamine B assay; details: SF-295, 48 h; procedure, shortened: as §2
[20] = test system: SR; assay: Growth inhibition of human SR cells after 48 hrs by sulforhodamine B assay; procedure, shortened: as §2
[21] = test system: 786-0; assay: Growth inhibition of human 786-0 cells after 48 hrs by sulforhodamine B assay; details: 786-0, 48 h; procedure, shortened: as §2
[22] = Growth inhibition of human HCC2998 cells after 48 hrs by sulforhodamine B assay; details: HCC 2998, 48 h; procedure, shortened: as §2
[23] = test system: KM12; assay: Growth inhibition of human KM12 cells after 48 hrs by sulforhodamine B assay; details: KM12, 48 h; procedure, shortened: as §2
[24] = test system: ACHN; assay: Growth inhibition of human ACHN cells after 48 hrs by sulforhodamine B assay; procedure, shortened: as §2
[25] = Growth inhibition of human MOLT4 cells after 48 hrs by sulforhodamine B assay; details: MOLT-4, 48 h; procedure, shortened: as §2
[26] = Growth inhibition of human SW620 cells after 48 hrs by sulforhodamine B assay; details: SW-620, 48 h; procedure, shortened: as §2
[27] = test system: U-251; assay: Growth inhibition of human U251 cells after 48 hrs by sulforhodamine B assay; details: U-251, 48 h; procedure, shortened: as §2
[28] = Growth inhibition of human OVCAR3 cells after 48 hrs by sulforhodamine B assay; details: OVCAR-3, 48 h; procedure, shortened: as §1
[29] = Growth inhibition of human COLO205 cells after 48 hrs by sulforhodamine B assay; details: COLO 205, 48 h; procedure, shortened: as §2
[30] = Growth inhibition of human PC3 cells after 48 hrs by sulforhodamine B assay; details: PC-3, 48 h; procedure, shortened: as §2
[31] = Growth inhibition of human HOP92 cells after 48 hrs by sulforhodamine B assay; details: HOP-92, 48 h; procedure, shortened: as §2
[32] = test system: MDA-MB-468; assay: Growth inhibition of human MDA-MB-468 cells after 48 hrs by sulforhodamine B assay; details: MDA-MB-468, 48 h; procedure, shortened: as §2
[33] = Growth inhibition of human SKOV3 cells after 48 hrs by sulforhodamine B assay; details: SK-OV-3, 48 h; procedure, shortened: as §2
[34] = test system: MCF7; assay: Growth inhibition of human MCF7 cells after 48 hrs by sulforhodamine B assay; details: MCF7, 48 h; procedure, shortened: as §2
[35] = test system: SK-MEL-2; assay: Growth inhibition of human SK-MEL-2 cells after 48 hrs by sulforhodamine B assay; details: SK-MEL-2, 48 h; procedure, shortened: as §2
[36] = Growth inhibition of human HL-60(TB) cells after 48 hrs by sulforhodamine B assay; details: HL-60, 48 h; procedure, shortened: as §2
[37] = test system: CCRF-CEM; assay: Growth inhibition of human CCRF-CEM cells after 48 hrs by sulforhodamine B assay; procedure, shortened: as §2
[38] = read-out: LD50 (the source's name)

Q: What does the source list for `COc1ccc(-c2nn[nH]c2-c2cc(OC)c(OC)c(OC)c2)cc1`?
A: GI50 [1]: < 0.01 µM; TGI [1]: < 0.01 µM; LC50 (50% net cell kill) ([1]; read-out: LD50): > 100 µM; GI50 [2]: < 0.01 µM; CC50 [2, 38]: > 100 µM; GI50 [3]: < 0.01 µM; LC50 (concentration giving 50% cell kill) ([3]; read-out: LD50): > 100 µM; GI50 [4]: < 0.01 µM; CC50 [4, 38]: > 100 µM; GI50 [5]: < 0.01 µM; CC50 [5, 38]: > 100 µM; GI50 [6]: < 0.01 µM; TGI [6]: < 0.01 µM; LC50 (concentration killing 50% of cells) ([6]; read-out: LD50): > 100 µM; GI50 [7]: < 0.01 µM; CC50 [7, 38]: > 100 µM; GI50 [8]: < 0.01 µM; CC50 [8, 38]: > 100 µM; GI50 [9]: < 0.01 µM; CC50 [9, 38]: > 100 µM; GI50 [10]: < 0.01 µM; CC50 [10, 38]: > 100 µM; GI50 [11]: < 0.01 µM; CC50 [11, 38]: > 100 µM; GI50 [12]: < 0.01 µM; CC50 [12, 38]: > 100 µM; GI50 [13]: < 0.01 µM; LC50 (concentration killing 50% of cells) ([13]; read-out: LD50): > 100 µM; GI50 [14]: < 0.01 µM; CC50 [14, 38]: > 100 µM; GI50 [15]: < 0.01 µM; CC50 [15, 38]: > 100 µM; GI50 [16]: < 0.01 µM; CC50 [16, 38]: > 100 µM; GI50 [17]: < 0.01 µM; LC50 (concentration killing 50% of cells) ([17]; read-out: LD50): > 100 µM; GI50 [18]: < 0.01 µM; CC50 [18, 38]: > 100 µM; GI50 [19]: < 0.01 µM; CC50 [19, 38]: > 100 µM; GI50 [20]: < 0.01 µM; LC50 (concentration giving 50% net cell kill) ([20]; read-out: LD50): > 100 µM; GI50 [21]: < 0.01 µM; LC50 (concentration killing 50% of cells) ([21]; read-out: LD50): > 100 µM; GI50 [22]: 0.024 µM; CC50 [22, 38]: > 100 µM; GI50 [23]: < 0.01 µM; LC50 (concentration killing 50% of cells) ([23]; read-out: LD50): > 100 µM; GI50 [24]: < 0.01 µM; CC50 [24, 38]: > 100 µM; GI50 [25]: 0.012 µM; CC50 [25, 38]: > 100 µM; GI50 [26]: < 0.01 µM; LD50 (concentration killing 50% of cells) [26]: > 100 µM; GI50 [27]: < 0.01 µM; CC50 [27, 38]: > 100 µM; GI50 [28]: < 0.01 µM; TGI [28]: < 0.01 µM; LC50 (concentration giving 50% net cell kill) ([28]; read-out: LD50): > 100 µM; GI50 [29]: 0.029 µM; CC50 [29, 38]: > 100 µM; GI50 [30]: < 0.01 µM; CC50 [30, 38]: > 100 µM; GI50 [31]: < 0.01 µM; CC50 [31, 38]: > 100 µM; GI50 [32]: < 0.01 µM; CC50 [32, 38]: > 100 µM; GI50 [33]: < 0.01 µM; LC50 (concentration killing 50% of cells) ([33]; read-out: LD50): > 100 µM; GI50 [34]: < 0.01 µM; CC50 [34, 38]: > 100 µM; GI50 [35]: < 0.01 µM; CC50 [35, 38]: > 100 µM; GI50 [36]: < 0.01 µM; CC50 [36, 38]: > 100 µM; GI50 [37]: < 0.01 µM; LC50 (concentration killing 50% of cells) ([37]; read-out: LD50): > 100 µM
